Source: ChEMBL document CHEMBL5506034, “Development of Inhibitors, Probes, and PROTAC Provides a Complete Toolbox to Study PARK7 in the Living Cell” (J Med Chem, 2024)
Active and inactive are the calls of the source. The rule behind the calls is not given here.

Experiments:
[1] = target: T1, Parkinson disease protein 7 (Homo sapiens) (UniProt Q99497); test: Binding affinity to recombinant human PARK7 incubated for 1 hrs by coomassie staining based SDS-PAGE fluorescence scanning analysis; details: dose 0.1-10 µM
T1 sequence (whole entry): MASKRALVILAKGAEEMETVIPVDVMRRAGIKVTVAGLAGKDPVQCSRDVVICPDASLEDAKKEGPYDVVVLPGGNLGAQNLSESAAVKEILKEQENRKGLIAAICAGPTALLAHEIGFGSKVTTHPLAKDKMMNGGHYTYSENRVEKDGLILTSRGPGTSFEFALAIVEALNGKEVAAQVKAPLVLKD

[2] = target: T1, Parkinson disease protein 7 (Homo sapiens); test: Binding affinity to recombinant human PARK7 at 2 uM incubated for 1 hrs by coomassie staining based SDS-PAGE fluorescence scanning analysis relative to control
[3] = target: T1, Parkinson disease protein 7 (Homo sapiens); test: Binding affinity to PARK7 in human A549 cells assessed as band shift at 5 uM incubated for 24 hrs by SDS-PAGE based fluorescence scanning immunoblotting analysis; type: cell-based
How it was run: (§1)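 Probes applied to intact HEK293T or A549 cells at 5 μM final for 24 h, then lysed. Read-out by SDS-PAGE fluorescence scan and immunoblot against PARK7, looking at the ~25 kDa labelled band, PARK7 band shift and extra bands.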

[4] = Drug penetration in human A549 cells at 5 uM incubated for 1 hrs by DAPI staining based confocal microscopic analysis; type: ADME, cell-based; details: a549, 1 h
How it was run: (§2)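 A549 cells incubated with probes at 5 μM final over a time course (1–24 h). For microscopy, cells on coverslips were fixed in 3.7% formaldehyde/PBS for 20 min, mounted with DAPI and imaged by confocal (63× oil). In parallel, cells were lysed for SDS-PAGE fluorescence scan and PARK7 immunoblot.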

[5] = target: T1, Parkinson disease protein 7 (Homo sapiens); test: Binding affinity to PARK7 in human A549 cells assessed as band shift at 5 uM incubated for 4 hrs by SDS-PAGE based fluorescence scanning immunoblotting analysis relative to control; type: cell-based; how it was run: as §2
A549 [6] = test: Cellular protein labelling in human A549 cells assessed as unspecific 55-75 kDa band formation at 5 uM by SDS-PAGE based fluorescence scanning immunoblotting analysis; type: functional, cell-based; how it was run: as §1
A549 [7] = test: Cellular protein labelling in human A549 cells transfected with PARK7 siRNA assessed as unspecific 55-75 kDa band formation at 5 uM incubated for 4 hrs by SDS-PAGE based fluorescence scanning immunoblotting analysis; type: functional, cell-based
How it was run: (§3)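 HEK293T or A549 cells reverse-transfected with pooled PARK7 siRNA (Dharmafect 1), grown 48 h, then given probe at 5 μM final for 4 h. Lysates analysed by SDS-PAGE fluorescence scan and PARK7 immunoblot against control-transfected cells.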

HEK-293T [8] = test: Cellular protein labelling in HEK293T cells transfected with PARK7 siRNA assessed as unspecific 55-75 kDa band formation at 5 uM incubated for 4 hrs by SDS-PAGE based fluorescence scanning immunoblotting analysis; type: functional, cell-based; details: Homo sapiens; how it was run: as §3
A549 [9] = test: Cellular protein labelling in human A549 cells transfected with PARK7 siRNA assessed as PARK7 specific band formation at 5 uM incubated for 4 hrs by SDS-PAGE based fluorescence scanning immunoblotting analysis; type: functional, cell-based; how it was run: as §3
HEK-293T [10] = test: Cellular protein labelling in HEK293T cells transfected with PARK7 siRNA assessed as PARK7 specific band formation at 5 uM incubated for 4 hrs by SDS-PAGE based fluorescence scanning immunoblotting analysis; type: functional, cell-based; details: Homo sapiens; how it was run: as §3
[11] = target: T1, Parkinson disease protein 7 (Homo sapiens); test: Binding affinity to PARK7 in HEK293T cells upto 10 uM incubated for 4 hrs by SDS-PAGE based fluorescence scanning immunoblotting analysis; type: cell-based
How it was run: (§4)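 HEK293T or A549 cells given the Bodipy probe at 0–10 μM for 4 h, then lysed. Lysates run on 12% Bis-Tris SDS-PAGE and fluorescence-scanned. Immunoblot for PARK7 with β-actin as loading control.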

[12] = target: T1, Parkinson disease protein 7 (Homo sapiens); test: Binding affinity to PARK7 in human A549 cells upto 10 uM incubated for 4 hrs by SDS-PAGE based fluorescence scanning immunoblotting analysis; type: cell-based; how it was run: as §4
[13] = target: T1, Parkinson disease protein 7 (Homo sapiens); test: Binding affinity to PARK7 in A549 cells assessed as band shift at 5 uM incubated for 24 hrs by SDS-PAGE based fluorescence scanning immunoblotting analysis
A549 (Homo sapiens) = test: Cellular protein labelling in A549 cells assessed as unspecific 55-75 kDa band formation at 5 uM by SDS-PAGE based fluorescence scanning immunoblotting analysis

Compound: CC1=CC(C)=[N+]2C1=C(CCCCc1cn(-c3ccc(F)c(C(=O)N4CCc5nc(NC(=O)[C@@H]6CCN(C#N)C6)sc5C4)c3)nn1)c1c(C)cc(C)n1[B-]2(F)F
- Activity [1]: Dose-Dependent Effect
- Activity [2]: 100%
- Activity [3]: Active
- Drug uptake [4]: Active
- Activity [5]: 100%
- Activity (A549 [6]): Active
- Activity (A549 [7]): Active
- Activity (HEK-293T [8]): Active
- Activity (A549 [9]): inactive
- Activity (HEK-293T [10]): inactive
- Activity [11]: Active
- Activity [12]: Active
- Activity [13]: Active
- Activity (A549 (Homo sapiens)): Active
